Measured values taken from publication PMC8358665 (Chembiochem : a European journal of chemical biology, 2021).

What was measured:
Type in all cases: cell-based
VCaP_NED = experiment: Western blotting of protein expression during NED; details: 10 μM, 48 hours
Outline: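 Neuroendocrine-differentiated cells were treated for 48 h with DMSO, 10 μM GSK343 (an EZH2 inhibitor) or 10 μM test compound. Parental cells treated with DMSO served as the reference. Whole-cell lysates were extracted and analysed by western blotting. Data are from n=3 biological replicates, shown with SEM, and compared by two-tailed Student's t-test.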

LNCaP cells = experiment: Cell proliferation
LNCaP_NED cells = experiment: Cell proliferation
Outline: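 LNCaP cells were cultured in charcoal-stripped serum (androgen- and steroid-depleted) media to induce neuroendocrine differentiation (LNCaP_NED). NED cells were then exposed to the test compound and/or the AR antagonist enzalutamide for 4 days, and cell proliferation was measured. DMSO served as the negative control.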

## CCCc1cc(C)[nH]c(=O)c1CNC(=O)c1cc(-c2ccnc(N3CCN(C)CC3)c2)cc2c1cnn2C(C)C [GSK343]
VCaP_NED
  CBX2 protein expression: decrease in CBX2 expression
  H3K27me3 levels (global): reduces H3K27me3 levels
VCaP_NED; compared to DMSO
  AR protein expression: increase AR
  ENO2 and N-Myc protein expression: decrease ENO2 and N-Myc expression

## CNC(=O)c1ccc(N2C(=S)N(c3ccc(C#N)c(C(F)(F)F)c3)C(=O)C2(C)C)cc1F [enzalutamide]
LNCaP cells
  cell proliferation with AR antagonist: highly decreased proliferation
LNCaP_NED cells
  cell proliferation with AR antagonist: no further decrease in proliferation
